The values that follow come from PubChem BioAssay.

The nature of assay [1]: inhibitors of TNFa-induced NFkB p65 translocation, primary screen, imaging, HUVEC, MLSMR starter and 10KST1 sets (AID 438;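 active means inhibition above 20% together with a positive visual image hit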;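 further: compound added about 3h40 before a 20 min TNFalpha stimulation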;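 on inhibition: signal is the nuclear over cytoplasmic p65 intensity ratio per well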). As to conditions: HUVEC TNFa-induced p65 nuclear translocation; cell count: measured here: nuclei count (cytotoxicity indicator), at 2.08 µM; inhibition: at 2 µM, stronger effect = higher value, 0% TNFa-plus-vehicle, 100% no-TNFa wells.
The nature of assay [2]: reduction of polyQ htt aggregates in cells – imaging, exon1htt(103Q)mCFP cells, high-content imaging, primary screen (AID 483;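 active means visual image review flags a hit and inhibition of aggregation exceeds 20%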;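 further: compound exposure lasted 3 days before fixation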;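 on nuclei count: percent of the per-plate median nuclei count of sample wells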). The settings on record: exon1htt(103Q)mCFP cell line, aggregate imaging, at 2 µM; inhibition of aggregation: stronger effect = higher value; nuclei count: measured here: cell count, toxicity.
Assay [3] can be described thus: endothelial E-selectin expression blockers – imaging, HUVEC, immunofluorescence, MLSMR starter and 10KST1 sets, primary screen (AID 487).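 On inhibition: signal is fraction of cell area covered by stained E-selectin grains.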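 On nuclei count: 100% = median nuclei count of all wells on the same plate.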 The settings on record: HUVEC TNFalpha-induced E-selectin immunofluorescence imaging, at 2 µM; inhibition: stronger effect = higher value; nuclei count: measured here: cell number, toxicity.
The target of assay [4] is Voltage-gated potassium channel subunit beta-2 (Rattus norvegicus) (UniProt P62483). The assay can be described thus: inhibitors of rat Kvbeta2 reductase activity – biochemical, NADPH fluorescence, primary screen (AID 622;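 active means fluorescence slope higher than the sample average by over 3 SD, cut at about -0.22 in these data, passing the limit was not always enough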;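 further: slope of raw intensity against log time taken from 70 to 1610 s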). As to conditions: recombinant KvBeta, 4-cyanobenzaldehyde reduction, at 10 µM, stronger effect = higher value.
Voltage-gated potassium channel subunit beta-2 (Rattus norvegicus), sequence (P62483 whole entry, looked up): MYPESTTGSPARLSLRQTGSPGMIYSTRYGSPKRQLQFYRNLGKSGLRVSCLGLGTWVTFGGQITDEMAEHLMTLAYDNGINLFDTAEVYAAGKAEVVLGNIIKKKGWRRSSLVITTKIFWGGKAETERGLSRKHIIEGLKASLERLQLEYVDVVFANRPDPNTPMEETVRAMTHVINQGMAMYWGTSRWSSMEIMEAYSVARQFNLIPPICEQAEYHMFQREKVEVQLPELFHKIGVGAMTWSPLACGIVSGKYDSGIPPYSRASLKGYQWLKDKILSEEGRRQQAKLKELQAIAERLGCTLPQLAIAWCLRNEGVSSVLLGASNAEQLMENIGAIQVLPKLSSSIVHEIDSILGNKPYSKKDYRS
The target is the same in assay [5]. Put plainly: enhancers of rat Kvbeta2 NADPH turnover – biochemical, NADPH fluorescence, primary screen (AID 623;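 active means NADPH fluorescence slope more negative than the mean of all samples by about 3 SD, 99.7% confidence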;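 further: fluorescence intensity change per second fitted from 20 to 320 s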). The settings on record: Recombinant KvBeta, NADPH fluorescence decrease slope, 10 min; at 10 µM; stronger effect = lower value.
The target in assay [6] is Alpha-2C adrenergic receptor (Homo sapiens) (UniProt P18825). The assay can be described thus: compounds altering alpha2C-coupled GIRK flux – cell-based, HEK293 alpha2C/GIRK1/2, thallium flux, primary screen (AID 624;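 active means fluorescence slope after compound addition differing from the mean of all screened samples at 99.7% confidence, in either direction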;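 further: slope of fluorescence ratio to pre-addition baseline per second over 15 to 24 s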). The settings on record: thallium flux BTC fluorescence, at 10 µM, actives lie on both sides.
Alpha-2C adrenergic receptor (Homo sapiens), sequence (P18825 whole entry, looked up): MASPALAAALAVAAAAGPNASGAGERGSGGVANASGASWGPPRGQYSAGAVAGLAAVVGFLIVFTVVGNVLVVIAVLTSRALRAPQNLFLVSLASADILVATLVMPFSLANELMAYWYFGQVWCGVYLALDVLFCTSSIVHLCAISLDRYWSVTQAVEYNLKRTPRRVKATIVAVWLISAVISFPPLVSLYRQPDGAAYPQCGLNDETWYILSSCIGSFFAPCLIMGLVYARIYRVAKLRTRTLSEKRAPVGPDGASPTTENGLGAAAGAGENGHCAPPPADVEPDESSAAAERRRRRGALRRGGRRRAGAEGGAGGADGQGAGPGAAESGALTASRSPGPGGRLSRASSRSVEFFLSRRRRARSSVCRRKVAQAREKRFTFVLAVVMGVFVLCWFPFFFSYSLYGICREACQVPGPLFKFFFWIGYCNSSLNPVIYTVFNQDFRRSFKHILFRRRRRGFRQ
The nature of assay [7]: inhibitors of larval lipid processing in zebrafish, primary screen, whole organism, PED6 fluorescence, gall bladder and intestine (AID 686;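 active means a full or partial loss of lipid-probe fluorescence in the fish gall bladder, intestine or both, judged by eye; inactive means no fluorescence loss, or compound toxic to the fish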;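 further: larvae 5 to 7 days old with five fish per well; signal comes from phospholipase A2 cleavage of quenched PED6 carried via bile; overnight exposure to compound and PED6 before scoring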). The settings on record: Zebrafish larvae PED6 lipid processing, fluorescence scoring; screened at 20 µM (by protocol). In outline:
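System: live zebrafish larvae aged 5-7 days, whole organism; measure: graded gall bladder and intestinal fluorescence inhibition per well; incubation: overnight exposure; reagent: ingested quenched lipid PED6 at 100 nM; signal: By-eye fluorescence microscopy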

Assay [8] can be described thus: blockers of RIG-like receptor reporter activation – cell-based, Sendai virus stimulus, luciferase, 10K MLSCN set, TLR/RLR signaling modifier project, primary screen (AID 602276;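 active means inhibition at or above 50% at 10 µM; inactive means inhibition below 50%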;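 further: firefly luciferase from ISG56 promoter only with Renilla not read in this screen; 0% = Sendai virus plus DMSO and 100% = medium plus DMSO without virus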). As to conditions: HEK293 RL24 IRF3 luciferase reporter, at 10 µM, stronger effect = higher value. For orientation: A reporter such as luciferase makes a cellular process visible.
A short description of assay [9]: TLR3 IRF3 reporter activation blockers – cell-based, poly I:C stimulus, luciferase, 10K MLSCN set, primary screen (AID 602277;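 active means inhibition of the reporter signal at or above 50%; inactive means inhibition below 50%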). The settings on record: HEK293-TLR3 RL24 IRF3 luciferase reporter, at 10 µM, stronger effect = higher value.

By inhibition is commonly meant the relative decrease from the control value, in per cent.

Each structure is given as a SMILES string. The source made the active and inactive calls.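 How the source made its calls, unless noted: active means visually confirmed hit in the image check and inhibition above 20%; inconclusive means visually confirmed hit but inhibition not above 20%; inactive means no visual hit in the image check.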

In the case of `c1ccc(-c2nc3cnccn3c2Nc2ccc3c(c2)OCCO3)cc1`, the cell count in assay [1] was determined as 606. The inhibition is -36.1% (inactive) in assay [1], -20.7% (inactive) in assay [3], 8.91% (inactive) in assay [8] and 11.5% (inactive) in assay [9]. Besides, the inhibition of aggregation in assay [2] was 11.9% (inactive). Further, the nuclei count was found to be 101% in [2] and 110% in [3]. Moreover, the fluorescence slope in [4] was -0.202 (inactive). Also, the NADPH fluorescence slope in assay [5] is -6.7e-06 (inactive). The slope in assay [6] was 0.00431 (inactive). Moreover, the compound was called inactive in assay [7].
On to `O=C(Nc1cccc(OCC(=O)N2CCOCC2)c1)C1CCCCC1`, for which the cell count in [1] stood at 428. Moreover, the inhibition in assay [1] was 4.9% (inactive); in assay [3], -22.9% (inactive); in assay [8], 11.4% (inactive); in assay [9], 12.7% (inactive). Moreover, the inhibition of aggregation in assay [2] was 5.7% (inactive). The nuclei count in assay [2] turned out to be 95.1%; in assay [3], 94.2%. Further, the fluorescence slope in assay [4] was -0.471 (inactive). The NADPH fluorescence slope in assay [5] was -5.6e-05 (inactive). For the same compound, the slope in assay [6] is 0.0056 (inactive). For the same compound, the call in assay [7] was inactive.
For the compound `COc1ccc(CCN2C(=O)CC(N3CCN(S(=O)(=O)c4ccccc4)CC3)C2=O)cc1` (stereo unspecified), in assay [1], the cell count stood at 666. Moreover, the inhibition is 11.3% (inactive) in [1], 69.9% (active) in assay [3], 11.6% (inactive) in assay [8] and 6.07% (inactive) in [9]. Besides, the inhibition of aggregation in [2] was 19.5% (inactive). For the same compound, the nuclei count in assay [2] was 106%; in assay [3], 110%. In addition, in assay [4], the fluorescence slope was -0.483 (inactive). For the same compound, in [5], the NADPH fluorescence slope was -8.5e-06 (inactive). For the same compound, the slope in assay [6] is 0.0045 (inactive). Further, the result in assay [7] was inactive.
Consider `O=C(OC1CCc2ccccc2C1=O)c1ccccc1O` (stereo unspecified), for which, in assay [1], the cell count was determined as 304. Also, the inhibition in [1] is 3.8% (inactive); in assay [3] it was -86.8% (inactive); in [8] it was -5.07% (inactive); in assay [9], -40.5% (inactive). In assay [2], the inhibition of aggregation was -0.1% (inactive). Moreover, the nuclei count was found to be 100% in [2] and 106% in [3]. The fluorescence slope in assay [4] is -0.386 (inactive). Besides, the NADPH fluorescence slope in [5] was -5.3e-05 (inactive). Also, the slope in assay [6] is 0.00569 (inactive). Also, the compound was called inactive in assay [7].
`CCN(CC)C(=O)C1CCN(CC2CC=CCC2)CC1` (stereo unspecified): in [1], the cell count was found to be 377. The inhibition is -8.2% (inactive) in [1], -22.3% (inactive) in assay [3], -1.94% (inactive) in assay [8] and 9.42% (inactive) in assay [9]. Also, in [2], the inhibition of aggregation was 12.3% (inactive). Besides, the results for the nuclei count in assay [2] and in assay [3] were 110% and 76.6%, respectively. The fluorescence slope in assay [4] is -0.361 (inactive). Moreover, the NADPH fluorescence slope in assay [5] was 2.7e-06 (inactive). Further, in assay [6], the slope was 0.00638 (inactive). The compound was classed as inactive in assay [7].
In the case of `COc1cc2c(cc1OC)C(/C(C#N)=N\O)=NC(C)(C)C2`, in assay [1], the cell count was found to be 635. Moreover, the inhibition is -39.6% (inactive) in assay [1], 33% (inactive) in assay [3], 13.5% (inactive) in assay [8] and 13.6% (inactive) in assay [9]. In addition, the inhibition of aggregation in assay [2] is 2.8% (inactive). The nuclei count came out at 107% in assay [2] and 96.2% in [3]. Also, in assay [4], the fluorescence slope is -0.432 (inactive). Moreover, the NADPH fluorescence slope in [5] is -2e-05 (inactive). The slope in assay [6] was 0.0058 (inactive). In addition, the call in assay [7] was inactive.
As to `CC(OC(=O)c1ccco1)C(=O)NCc1cccs1` (stereo unspecified), in [1], the cell count was found to be 609. The inhibition is -4.4% (inactive) in assay [1], -95.9% (inactive) in assay [3], 17.9% (inactive) in assay [8] and 25.3% (inactive) in assay [9]. The inhibition of aggregation in [2] is 7.4% (inactive). Also, the nuclei count stood at 83% in assay [2] and 113% in assay [3]. The fluorescence slope in [4] was -0.444 (inactive). Besides, the NADPH fluorescence slope in assay [5] is -6e-05 (inactive). In addition, the slope in [6] was 0.00449 (inactive). Also, the result in [7] was inactive.
Regarding `Cc1cc(NC(=O)CSc2nc(C3CCCCC3)nc3ccccc23)no1`, the cell count in assay [1] is 725. In addition, the inhibition in assay [1] is -4.4% (inactive); in assay [3], -10.7% (inactive); in assay [8] it was 12.9% (inactive); in assay [9], 15.3% (inactive). For the same compound, in assay [2], the inhibition of aggregation was -20.3% (inactive). Also, the results for the nuclei count in assay [2] and in assay [3] were 110% and 106%, respectively. For the same compound, the fluorescence slope in assay [4] was -0.378 (inactive). Moreover, in [5], the NADPH fluorescence slope was -5.4e-05 (inactive). The slope in assay [6] was 0.00411 (inactive). In assay [7], the call was inactive.
As to `CCOC(=O)c1nnc2ccnn2c1N`, in assay [1], the cell count was determined as 529. Also, the inhibition in assay [1] was 6.8% (inactive); in [3] it was -120% (inactive); in [8] it was 8.28% (inactive); in assay [9], 16.2% (inactive). For the same compound, the inhibition of aggregation in [2] was -6.1% (inactive). Besides, the nuclei count in assay [2] is 108%; in assay [3] it was 111%. The fluorescence slope in assay [4] was -0.448 (inactive). The NADPH fluorescence slope in [5] is -0.000165 (inactive). In assay [6], the slope was 0.00514 (inactive). The call in [7] was inactive.
For the compound `COc1ccccc1CNC(=O)C(C)NS(=O)(=O)c1ccccc1` (stereo unspecified), in [1], the cell count came to 295. Also, the inhibition was -11.3% (inactive) in assay [1], -11.2% (inactive) in assay [3], -0.773% (inactive) in assay [8] and 1.85% (inactive) in [9]. Besides, the inhibition of aggregation in [2] was -13.2% (inactive). The nuclei count was determined as 107% in assay [2] and 78% in assay [3]. Moreover, in [4], the fluorescence slope was -0.406 (inactive). For the same compound, the NADPH fluorescence slope in [5] was 2.3e-06 (inactive). Besides, the slope in assay [6] was 0.00647 (inactive). For the same compound, the outcome in [7] was inactive.
Take `CC1(C)C2CCC1(C)C(OC(=O)CSc1nc(N)cc(=O)[nH]1)C2` (stereo unspecified): the cell count in assay [1] came out at 473. For the same compound, the inhibition in assay [1] was 6.5% (inactive); in assay [3], -343% (inactive); in assay [8] it was 3.84% (inactive); in assay [9], 8.04% (inactive). Also, the inhibition of aggregation in assay [2] is 4% (inactive). Moreover, the results for the nuclei count in [2] and in [3] were 103% and 136%, respectively. Further, the fluorescence slope in [4] was -0.367 (inactive). Moreover, the NADPH fluorescence slope in assay [5] is -4.6e-05 (inactive). For the same compound, the slope in assay [6] is 0.00448 (inactive). Further, the compound was called inactive in assay [7].
`O=C(NCCN1CCOCC1)c1ccc(CS(=O)(=O)Cc2ccccc2F)o1`: in [1], the cell count stood at 536. In addition, the inhibition was -21.6% (inactive) in assay [1], -69.5% (inactive) in assay [3], 11.2% (inactive) in assay [8] and 9.56% (inactive) in assay [9]. The inhibition of aggregation in assay [2] was -10.5% (inactive). The nuclei count in assay [2] stood at 94.3%; in assay [3] it was 108%. In addition, the fluorescence slope in assay [4] was -0.453 (inactive). In assay [5], the NADPH fluorescence slope was -5.9e-05 (inactive). The slope in assay [6] is 0.00503 (inactive). The compound was called inactive in [7].
For the compound `C=CCNc1nc2c(c(=O)n(C)c(=O)n2C)n1CCCCCC`, the cell count in assay [1] is 438. The inhibition in assay [1] was 4.7% (inactive); in assay [3] it was 4% (inactive); in [8], 8.07% (inactive); in assay [9], -34.5% (inactive). Further, the inhibition of aggregation in [2] was -8% (inactive). In addition, the nuclei count was found to be 94.9% in assay [2] and 107% in assay [3]. In addition, the fluorescence slope in [4] is -0.39 (inactive). In addition, the NADPH fluorescence slope in assay [5] was -3.7e-05 (inactive). For the same compound, the slope in assay [6] was 0.00457 (inactive). Also, the result in [7] was inactive.
